Data on 24 molecules can be found in ChEMBL document CHEMBL1148722, “Discovery and optimization of p38 inhibitors via computer-assisted drug design” (J Med Chem, 2007).

The test system of series [1] is Blood. The series can be described thus: Inhibition of LPS-induced TNFalpha production in human whole blood. It is filed as functional, tissue-based. In short, it runs like this:
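Fresh heparinized human whole blood was preincubated 30 min at 37 °C with serially diluted compound in type AB serum. It was then stimulated with E. coli LPS 0111:B4 (50 ng/mL final) for 5 h at 37 °C. Plasma TNFα was measured by ELISA, DELFIA or electrochemiluminescence against an on-plate standard curve. EC50 came from cross-plate duplicate 11-point curves fitted to a 4-parameter logistic, as the geometric mean over ≥3 donors.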

Series [2] has as its system Mus musculus. The series can be described thus: Inhibition of LPS-induced TNFalpha production in BALB/c mouse at 10 mg/kg, po. It is filed as functional. In short, it runs like this:
(§1)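 Female Balb/c mice (~20 g) were gavaged with compound in cremophor about 30 min before i.v. LPS (E. coli 0111:B4, 1.0 µg/mouse) plus D-gal (50 mg/kg) in pyrogen-free saline. After 1 h, blood was taken by cardiac puncture under anaesthesia. Serum TNFα was measured by ELISA in duplicate, and compound level by HPLC.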

Series [3] can be described thus: Clearance in Sprague-Dawley rat at 1 mg/kg, iv. It is filed as ADME, organism-based. Also on record: dose 1 mg/kg, route intravenous. Conditions: in vivo. Put shortly: (§2)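 Male Sprague-Dawley rats, fasted overnight with food returned about 4 h post-dose, three per group. One group got 1 mg/kg as a ~15 s i.v. push via femoral vein catheter at 1 mL/kg. The other got 10 mg/kg by oral gavage at 10 mL/kg. Plasma was analysed by noncompartmental pharmacokinetic methods.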

The nature of series [4]: Cmax in Sprague-Dawley rat at 10 mg/kg, po. The series is classed as ADME, organism-based. The arrangement: dose 10 mg/kg, route oral. Conditions: in vivo. Put shortly: as §2
The nature of series [5]: Bioavailability in Sprague-Dawley rat at 10 mg/kg, po. The series is classed as ADME, organism-based. Conditions: in vivo. Put shortly: as §2
Series [6] deals with Mus musculus. The series can be described thus: Inhibition of LPS-induced TNFalpha production in BALB/c mouse at 3 mg/kg, po. The series is classed as functional. Put shortly:
as §1

In series [7] the target is Mitogen-activated protein kinase 9 (Homo sapiens, UniProt P45984). The series can be described thus: Inhibition of JNK2.
Chain of Mitogen-activated protein kinase 9 (P45984 whole entry): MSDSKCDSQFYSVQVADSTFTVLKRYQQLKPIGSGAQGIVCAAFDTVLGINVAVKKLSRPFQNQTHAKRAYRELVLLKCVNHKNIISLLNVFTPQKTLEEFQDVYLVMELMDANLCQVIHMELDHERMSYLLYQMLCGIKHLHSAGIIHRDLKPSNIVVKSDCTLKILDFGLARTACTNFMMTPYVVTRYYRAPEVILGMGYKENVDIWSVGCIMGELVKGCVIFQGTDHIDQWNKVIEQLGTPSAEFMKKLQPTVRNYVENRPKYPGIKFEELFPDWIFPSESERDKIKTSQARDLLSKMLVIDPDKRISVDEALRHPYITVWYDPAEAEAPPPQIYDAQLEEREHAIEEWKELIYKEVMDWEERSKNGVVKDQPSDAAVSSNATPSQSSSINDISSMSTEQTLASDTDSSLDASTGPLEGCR
The target in series [8] is Tyrosine-protein kinase Lyn (Homo sapiens, UniProt P07948). Kind of series: Inhibition of Lyn.
Chain of Tyrosine-protein kinase Lyn (P07948 whole entry): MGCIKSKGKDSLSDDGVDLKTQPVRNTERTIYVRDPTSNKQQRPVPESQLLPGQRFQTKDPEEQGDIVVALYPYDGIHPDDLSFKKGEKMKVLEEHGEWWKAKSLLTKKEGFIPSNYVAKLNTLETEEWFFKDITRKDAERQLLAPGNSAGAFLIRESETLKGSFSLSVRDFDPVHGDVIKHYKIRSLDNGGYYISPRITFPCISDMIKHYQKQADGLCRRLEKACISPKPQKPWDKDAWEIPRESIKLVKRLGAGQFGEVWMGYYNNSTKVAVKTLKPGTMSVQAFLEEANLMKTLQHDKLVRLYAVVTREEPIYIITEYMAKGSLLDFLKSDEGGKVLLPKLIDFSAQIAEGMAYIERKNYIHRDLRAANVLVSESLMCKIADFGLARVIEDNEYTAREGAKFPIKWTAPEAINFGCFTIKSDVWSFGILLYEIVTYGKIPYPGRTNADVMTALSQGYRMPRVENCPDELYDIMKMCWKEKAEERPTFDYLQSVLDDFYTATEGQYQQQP

In general, IC50 refers to the point on the concentration scale where inhibition reaches its midpoint. Usually inhibition in vivo stands for how much of the control response was suppressed. Read a low inhibition in vivo as little suppression. One may read the clearance as the rate of elimination divided by the concentration. A low value points to inefficient removal. The term Cmax denotes the maximum level reached in the sampled fluid or tissue. What is called bioavailability is dose-corrected exposure relative to a reference, in per cent. A high value points to much systemic uptake.

Structures are written as SMILES.

Turning to `COc1c(NC(=O)c2cc3ccccc3n2C)cc(C(C)(C)C)cc1NS(C)(=O)=O`, in series [1], the IC50 is above 10 µM.
`COc1c(NC(=O)c2cc3cccc(NC(=O)c4ccc(N(C)C)nc4)c3s2)cc(C(C)(C)C)cc1NS(C)(=O)=O`: the 50% inhibitory concentration (IC50) in series [1] was 2.2 µM.
Molecule `COc1c(NC(=O)c2cc3cccc(NC(=O)c4ccc(N)nc4)c3s2)cc(C(C)(C)C)cc1NS(C)(=O)=O` had an IC50 in series [1] of 0.43 µM.
The same measure, in the same setting: the figure for `CNc1ccc(C(=O)Nc2cccc3cc(C(=O)Nc4cc(C(C)(C)C)cc(NS(C)(=O)=O)c4OC)n(C)c23)cn1` is 0.5 µM.
Regarding `COc1c(NC(=O)c2cc3cccc(NC(=O)c4cccnc4)c3s2)cc(C(C)(C)C)cc1NS(C)(=O)=O`, the IC50 in series [1] came to 1.1 µM. Besides, in series [2], the inhibition in vivo at 10 mg/kg came out at 60%. Further, the clearance in series [3] amounted to 19 mL/min/kg. In series [4], the highest level (Cmax) was 5200 ng/mL. In series [5], this molecule yielded a bioavailability of 57%.
Molecule `COCCNc1ccc(C(=O)Nc2cccc3cc(C(=O)Nc4cc(C(C)(C)C)cc(NS(C)(=O)=O)c4OC)sc23)cn1` showed an IC50 in series [1] of 0.13 µM. In other words, the sub-micromolar range.
Same read-out and setting: to `COc1c(NC(=O)c2cc3cccc(NC(=O)c4ccc(NCCN5CCOCC5)nc4)c3s2)cc(C(C)(C)C)cc1NS(C)(=O)=O` belongs 0.55 µM; to `COc1c(NC(=O)Nc2cccc3ccccc23)cc(C(C)(C)C)cc1NS(C)(=O)=O`, above 10 µM; to `COc1c(NC(=O)c2cc3ccccc3[nH]2)cc(C(C)(C)C)cc1NS(C)(=O)=O`, above 10 µM.
As to `COc1c(NC(=O)c2cc3ccccc3s2)cc(C(C)(C)C)cc1NS(C)(=O)=O`, the IC50 in series [1] is above 10 µM.
Regarding `COc1c(NC(=O)c2cc3cccc(NC(=O)c4ccc(NCC5CC5)nc4)c3n2C)cc(C(C)(C)C)cc1NS(C)(=O)=O`, in series [1], the IC50 stood at 0.15 µM.
On the same count and under the same terms, to `COc1c(NC(=O)Nc2ccc(OCCN3CCOCC3)c3ccccc23)cc(C(C)(C)C)cc1NS(C)(=O)=O` belongs 1.06 µM; to `COCCNc1ccc(C(=O)Nc2cccc3cc(C(=O)Nc4cc(C(C)(C)C)cc(NS(C)(=O)=O)c4OC)n(C)c23)cn1`, 0.16 µM; to `COc1c(NC(=O)c2cc3cccc(NC(=O)c4ccc(NCCN(C)C)nc4)c3n2C)cc(C(C)(C)C)cc1NS(C)(=O)=O`, 0.7 µM.
Still for that read-out and setting: to `COc1c(NC(=O)c2cc3cccc(NC(=O)c4ccc(NCCN5CCOCC5)nc4)c3n2C)cc(C(C)(C)C)cc1NS(C)(=O)=O` belongs 0.25 µM.
In series [1], `COc1c(NC(=O)c2cc3cccc(NC(=O)c4ccc(NC5CC5)nc4)c3n2C)cc(C(C)(C)C)cc1NS(C)(=O)=O` registered a 50% inhibitory concentration (IC50) of 0.14 µM. The same molecule yielded an inhibition in vivo at 10 mg/kg in series [2] of 75%. Besides, the inhibition in vivo at 3 mg/kg in series [6] was 60%. Moreover, the clearance in series [3] is 5 mL/min/kg. Further, the highest level in series [4] (Cmax) was 14000 ng/mL. For the same molecule, in series [5], the bioavailability stood at 51%.
On to `COc1c(NC(=O)c2cc3ccccc3o2)cc(C(C)(C)C)cc1NS(C)(=O)=O`, for which the IC50 in series [1] is above 10 µM.
Molecule `COc1c(NC(=O)c2cc3cccc(NC(=O)c4cccnc4)c3n2C)cc(C(C)(C)C)cc1NS(C)(=O)=O` registered a half-maximal inhibitory concentration (IC50) in series [1] of 3.6 µM. Further, the inhibition in vivo at 10 mg/kg in series [2] was 60%. The molecule also gave a clearance in series [3] of 3 mL/min/kg. The molecule also registered a Cmax in series [4] of 9000 ng/mL. In series [5], this molecule registered a bioavailability of 90%.
The molecule `COc1c(NC(=O)c2cc3c(NC(=O)c4cccnc4)cccc3s2)cc(C(C)(C)C)cc1NS(C)(=O)=O` yielded a half-maximal inhibitory concentration (IC50) in series [1] above 10 µM.
Regarding `COc1c(NC(=O)c2cc3cccc(NC(=O)c4ccc(NC5CC5)nc4)c3s2)cc(C(C)(C)C)cc1NS(C)(=O)=O`, the IC50 came to 0.18 µM in series [1], 0.016 µM in series [7] and 0.23 µM in series [8]. In series [2], at 10 mg/kg the inhibition in vivo was 98%. The molecule further gave an inhibition in vivo at 3 mg/kg in series [6] of 80%. The same molecule showed a clearance in series [3] of 4 mL/min/kg. The maximum concentration (Cmax) in series [4] worked out at 2400 ng/mL. The molecule further registered a bioavailability in series [5] of 51%.
Consider `COc1c(NC(=O)c2cc3cccc(NC(=O)c4ccc(NCC5CC5)nc4)c3s2)cc(C(C)(C)C)cc1NS(C)(=O)=O`, for which the midpoint of inhibition in series [1], the IC50, lay at 0.67 µM.
On the same count and under the same terms, to `CNc1ccc(C(=O)Nc2cccc3cc(C(=O)Nc4cc(C(C)(C)C)cc(NS(C)(=O)=O)c4OC)sc23)cn1` belongs 1.1 µM.
With `Cc1ccc(-n2nc(C(C)(C)C)cc2NC(=O)Nc2ccc(OCCN3CCOCC3)c3ccccc23)cc1` [DORAMAPIMOD], the inhibition in vivo at 10 mg/kg in series [2] is 60%. The molecule further displayed a clearance in series [3] of 1.7 mL/min/kg. Further, in series [4], the peak level (Cmax) was 10900 ng/mL. Besides, in series [5], the bioavailability came to 76%.
For the molecule `COc1c(NC(=O)c2cc3cccc(NC(=O)c4ccc(NCCN(C)C)nc4)c3s2)cc(C(C)(C)C)cc1NS(C)(=O)=O`, in series [1], the 50% inhibitory concentration (IC50) turned out to be 0.65 µM.
